The full list was thinned out, with hits kept by preference.
T cell modulator: T cell immune modulators affecting CD8 T cell-vesicle binding. AID 2052. 2C CD8+ T cell-vesicle binding, flow cytometry; active compounds read low. response (vesicle binding), % at 7 µM. actives 0.068% (n = 330,000);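 active = response, share of CD8 T cells binding vesicles, and their 90th percentile fluorescence all below set limits, cut at about 80% in these data, passing the limit was not always enough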;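 also: values below 100% mean blocked vesicle binding to the CD8+ T cells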
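Material: murine 2C transgenic CD8+ T lymphocytes / Also added: QL9-peptide-loaded Drosophila micro-vesicles bearing Ld, ICAM-1 and B7-1 / Schedule: binding step 1.5 h, 37 °C, antibody labelling 20 min, ice / Signal: flow cytometry, PE anti-B7-1 (FL2) versus Alexa647 anti-CD8 (FL8), PFA-fixed / Evaluation: percent CD8+ FL2 mean versus row control / Benchmarks: naked versus QL9-loaded vesicles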
ALR inh: human ALR oxidase inhibition via reduced H2O2; actives 3.8% (n = 290,000); inhibition, % (concentration not given with the values); P55789; purified ALR, DTT oxidation, H2O2 HRP-luminol luminescence; AID 485317;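 active = mean replicate inhibition above about 79%, with every replicate also reaching it, limit read from the data; inconclusive = only one of the two criteria met; inactive = mean below limit and not every replicate reaching it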
Target sequence (P55789 whole entry, looked up): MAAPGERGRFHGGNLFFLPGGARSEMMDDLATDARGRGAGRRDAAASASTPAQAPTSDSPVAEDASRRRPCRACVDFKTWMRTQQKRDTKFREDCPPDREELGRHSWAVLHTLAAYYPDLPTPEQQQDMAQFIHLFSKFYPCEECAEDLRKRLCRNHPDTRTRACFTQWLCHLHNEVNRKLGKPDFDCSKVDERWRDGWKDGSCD
Glyco luc inh: N-linked glycosylation inhibition; actives 0.23% (n = 360,000); AID 588692; D54 ERlucT glycosylation luciferase reporter, 24 h; percent of 100 nM tunicamycin response; reporter increase, % at 12.5 µM;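 active = mean luciferase reporter signal, scaled so untreated is 0 and the glycosylation-blocking control 100, at or above a set limit in every replicate; inconclusive = mean reaches the limit but not every replicate does; inactive = mean below the limit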;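 also: luciferase carries N-glycosylation sites so blocking glycosylation raises the light; 0% = median of neutral control wells and 100% = median of 100 nM tunicamycin wells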
The depositor's hits bear a star; i = inactive; ? = inconclusive; / = not tested or not shown.

SMILES	T cell modulator	ALR inh	Glyco luc inh
N#CC1=C(N)NC(SCC(=O)Nc2ccc(Br)cc2)=C(C#N)C12CCCCC2	483.1	97.4*	-1.7
CCN(CC)CCn1c(NCc2cc(OC)ccc2OC)nc2ccccc21	362.6	/	-1.0
COCCNC(=S)N/N=C/c1ccc(N2CCOCC2)cc1	253.9	98.5*	-0.3
CCOC(=O)n1c2ccccc2c(=O)n1CCO	/	/	3.2
CC(C)c1ccc(NC2CCCN(C(=O)CSc3nncn3C)C2)cc1 (configuration not stated)	293.7	90.8*	-0.4
CCC(NS(=O)(=O)c1ccc2c(c1)NC(=O)C(C)C(=O)N2)c1cccs1 (configuration not stated)	717.7	-4.3	1.0
CC(=O)NNC(=O)c1[nH]c2ccc(Br)cc2c1-c1ccccc1	142.8	96.9*	3.1
CCCc1cc(SCC(=O)Nc2c(C)n(C)n(-c3ccccc3)c2=O)n2c(nc3ccccc32)c1C#N	379.1	98.1*	/
CCN(CC(=O)Nc1c(F)cccc1F)C(=O)C1CCN(S(=O)(=O)c2ccccc2C(=O)OC)CC1	/	/	0.5
CCCCCCOc1ccc(NC(=O)CC2C(=O)N(CC)C(=S)N2Cc2ccco2)cc1 (configuration not stated)	919.5	-1.2	-3.2
COc1cccc(N2CCN(c3c4c(nc5ncnn35)CCC4)CC2)c1	270.1	98.1*	-3.8
Cc1cccc(N2CCN(C(=O)C3CCCN(S(=O)(=O)c4cnc[nH]4)C3)CC2C)c1 (configuration not stated)	149.8	98.9*	1.1
CC[C@]12c3[nH]c4ccccc4c3CCN1C(=O)C(CC(=O)NCc1cccc(C(F)(F)F)c1)C[C@@H]2C(=O)N1CCN(C(=O)C2CC2)CC1 (some centres not stated)	487.9	/	3.4
CSC[C@H]1CN(c2ccccc2)C(=O)[C@@H]1CC(=O)Nc1ccccc1	/	/	3.0
CCOc1cc(/C=N\NC(=O)Cn2nnc3ccccc32)ccc1O	483.6	55.4	-0.4
OC[C@@H](O)[C@H](O)C(/C=N/Nc1ccccc1)=N\Nc1ccccc1	296.9	98.8*	1.9
O=C(N/N=C/c1cccn1-c1cccc(C(=O)O)c1)Nc1ccccc1	137.7	97.2*	0.9
CCc1nc2ccc(C(=O)N(C)Cc3ccccc3)cn2c1N(CC)CCN(C)C	/	/	-0.1
COc1cc(C)ccc1OCC(=O)NCC1CCCO1 (configuration not stated)	632.9	1.7	0.3
COc1ccc(-c2cc(-c3n[nH]c(=S)n3-c3cc(OC)ccc3OC)[nH]n2)cc1	138.6	82.9*	1.5
CCC(NC(=O)Nc1ccc(O)cc1)(C(F)(F)F)C(F)(F)F	282.6	98.6*	2.8
COc1ccc(CN2CCC(n3nccc3NC(=O)c3cccc(F)c3)CC2)cc1O	191.2	30.7	-0.8
N#Cc1ccccc1S(=O)(=O)N1CCN(C(=O)CN2C(=O)NC3(CCCC3)C2=O)CC1	183.6	-5.1	-2.0
CSc1ccc(/C=C/C(=O)c2c(O)cc(C)oc2=O)cc1	174.0	97.6*	-1.0
CNC[C@@H]1OCc2ccccc2-c2ccccc2C(=O)N([C@H](C)CO)C[C@@H]1C	/	/	-2.8
SMILES	T cell modulator	ALR inh	Glyco luc inh
CC(=O)c1cccc(NC(=O)CSc2ccc(-c3ccco3)nn2)c1	244.1	64.4	-1.2
Cn1c(-c2sc3ccccc3c2Cl)n[nH]c1=S	407.6	96.6*	2.6
O=C1NC(=O)/C(=C\c2ccc(O)cc2O)S1	377.4	99.0*	-1.5
O=C(NCCCCCCCN1CCCCCCC1)C(C1CCCCC1)C1CCCCC1	/	/	-1.0
C[C@H](CO)N1C[C@H](C)[C@H](CN(C)C(=O)Cc2ccncc2)Oc2ncc(Br)cc2C1=O	/	/	2.6
COCCN(CCOC)Cc1c(O)ccc2c3c(c(=O)oc12)CCC3	195.2	5.3	0.2
Cc1ccc(S(=O)(=O)N(C)C[C@H]2OCc3cn(nn3)CCCC(=O)N([C@H](C)CO)C[C@@H]2C)cc1	/	/	1.0
COc1ccc(N2C(=S)NC3N2C(=S)NC3(C)c2ccccc2)cc1 (configuration not stated)	111.3	98.1*	3.3
Cn1ccnc1SCC(=O)Nc1ccccc1	221.0	98.8*	-2.7
COc1ccc(C(=O)NC(=S)Nc2ccc(N3CCCC3)cc2)cc1	430.7	-7.0	0.1
CCOc1c(Br)cc(CNc2ccc3c(c2)OCCO3)cc1OC	413.9	47.2	-1.7
CCN(C(=O)CSc1n[nH]c(N)n1)C1CCCCC1	311.8	/	2.1
C/C(=N/Nc1ccnc2cc(Cl)ccc12)c1ccc(N)cc1	597.6	98.4*	8.0
CC(C)[C@H](NC(=O)c1c(F)cccc1F)C(=O)OCC(=O)NNC(=O)c1ccccc1	/	/	0.1
O=C(O)c1cnc(-c2ccccc2)nc1Sc1cccc(Cl)c1	330.2	96.2*	2.5
CC(=O)OCCCCCCCCCCC[N+]1(C)CCCCC1	541.1	-3.4	-0.4
CCOc1ccc(OCc2ccc(C(=O)N/N=C(\C)c3ccccn3)cc2)cc1	136.2	-11.7	2.8
Cc1ccc2nc(-c3ccc(NS(C)(=O)=O)cc3)cc(-c3ccccc3)c2c1	346.3	-4.0	-6.0
O=C1Nc2ccccc2C1(O)Cc1ccccn1 (configuration not stated)	92.6	/	0.8
CCc1nc2ccc(C(=O)Nc3cccc(OC)c3)cn2c1N(CC)CCOC	/	/	-2.7
O=C(CSCC(=O)Nc1nc(-c2ccc3c(c2)OCO3)cs1)Nc1nccs1	486.4	99.0*	5.2
OCCNCc1ccc(-c2ccccc2)cc1	224.3	/	-1.4
CC1(C(=O)NCc2ccccc2Br)CCN1C(=O)CCc1ccc(Cl)cc1Cl (configuration not stated)	/	/	-2.2
c1ccc(COC2COC3C(OCc4ccccc4)COC23)cc1 (configuration not stated)	/	/	-0.1
O=C(O)CCN1C(=O)/C(=C/c2ccc(-c3nc4ccccc4s3)o2)SC1=S	143.7	61.5	3.4
SMILES	T cell modulator	ALR inh	Glyco luc inh
C#CCOc1ccccc1CNC1CCN(Cc2ccccc2)CC1	153.3	/	-0.1
O=C(NC(=O)c1ccccc1)Nc1cccc(S(=O)(=O)N2CCCCC2)c1	223.8	-7.6	-0.9
CCCCCSc1nc2c(cnn2-c2ccc(F)cc2)c(=O)[nH]1	263.7	-7.2	-1.4
O=C(Nc1nnc([C@H]2C[C@H](O)[C@@H](CO)O2)s1)Nc1ccccc1F	/	/	-2.6
COc1cc(O)c2c(c1)OC(c1ccc(O)cc1)CC2=O (configuration not stated)	217.5	68.9	-6.2
O=C(C[C@@H]1C[C@@H]2c3cc(NC(=O)C4CCOCC4)ccc3O[C@@H]2[C@H](CO)O1)NCc1ccccn1	/	/	2.5
COc1cccc(CNc2ccc(F)c(Cl)c2)c1OC	290.7	?	-1.8
CC[C@@]1(C(=O)OC)N[C@H](CN(C)C(=O)NC(C)C)[C@@H]2C(=O)N(C)C(=O)[C@@H]21	275.3	/	0.7
O=C(CN1C(=O)NC2(CCCC2)C1=O)OCCOc1ccc(Br)cc1	187.1	-1.4	3.4
O=C(c1cn(-c2ccccc2)nc1-c1cccnc1)N1CCN(S(=O)(=O)c2ccc(Cl)cc2)CC1	/	/	-3.7

High-throughput results from PubChem.
